Laboratory results as given in ChEMBL document CHEMBL1131159, “Bis-cationic heteroaromatics as macrofilaricides: synthesis of bis-amidine and bis-guanylhydrazone derivatives of substituted imidazo[1,2-a]pyridines” (1998).
Values joined by “and” are separate entries in the source; they are usually repeats but may differ in a detail not shown here. Equal values may be shown once.

Columns and labels:
[1] = system: Acanthocheilonema viteae; test: Macrofilarial reduction at 100 mg/kg dosage by subcutaneous administration for a period of 5 days against Acanthocheilonema viteae; type: functional
In short: (§1)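 Jirds doubly infected with A. viteae and B. pahangi were dosed subcutaneously once daily on five successive days. Each series included a flubendazole positive control at 2.0 mg/day for 5 days. Jirds were killed 56 days later and worms of each species counted. Worm percentage was compared with untreated negative controls, and ≥60% reduction was scored as active.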

[2] = system: Brugia pahangi; test: Macrofilarial reduction at 100 mg/kg dosage by subcutaneous administration for a period of 5 days against Brugia pahangi; type: functional; in short: as §1
[3] = system: Meriones unguiculatus; test: Compound was tested for macrofilarial reduction at 3.12 mg/kg dosage by subcutaneous administration for a period of 5 days against Acanthocheilonema viteae (Acanthocheilonema viteae); type: functional; in short: as §1
[4] = system: Meriones unguiculatus; test: Compound was tested for macrofilarial reduction at 3.12 mg/kg dosage by subcutaneous administration for a period of 5 days against Brugia pahangi (Brugia pahangi).; type: functional; in short: as §1
[5] = Compound was tested for macrofilarial reduction at 12.5 mg/kg dosage by subcutaneous administration for a period of 5 days against Acanthocheilonema viteae (Acanthocheilonema viteae); type: functional, Meriones unguiculatus; in short: as §1
[6] = system: Meriones unguiculatus; test: Compound was tested for macrofilarial reduction at 12.5 mg/kg dosage by subcutaneous administration for a period of 5 days against Brugia pahangi (Brugia pahangi).; type: functional; in short: as §1
[7] = system: Meriones unguiculatus; test: Compound was tested for macrofilarial reduction at 100 mg/kg dosage by subcutaneous administration for a period of 5 days against Acanthocheilonema viteae (Acanthocheilonema viteae); Toxic; type: functional, organism-based; design: dose 100 mg/kg; in short: as §1
[8] = system: Meriones unguiculatus; test: Compound was tested for macrofilarial reduction at 100 mg/kg dosage by subcutaneous administration for a period of 5 days against Brugia pahangi (Brugia pahangi); Toxic; type: functional, organism-based; design: dose 100 mg/kg; in short: as §1
[9] = system: Meriones unguiculatus; test: Compound was tested for macrofilarial reduction at 6.25 mg/kg dosage by subcutaneous administration for a period of 5 days against Acanthocheilonema viteae (Acanthocheilonema viteae); type: functional; in short: as §1
[10] = system: Meriones unguiculatus; test: Compound was tested for macrofilarial reduction at 75 mg/kg dosage by subcutaneous administration for a period of 5 days against Acanthocheilonema viteae (Acanthocheilonema viteae); type: functional; in short: as §1
[11] = system: Meriones unguiculatus; test: Compound was tested for macrofilarial reduction at 75 mg/kg dosage by subcutaneous administration for a period of 5 days against Brugia pahangi (Brugia pahangi).; type: functional; in short: as §1
[12] = system: Meriones unguiculatus; test: Compound was tested for macrofilarial reduction at 1.56 mg/kg dosage by subcutaneous administration for a period of 5 days against Acanthocheilonema viteae (Acanthocheilonema viteae); type: functional; in short: as §1
[13] = system: Meriones unguiculatus; test: Compound was tested for macrofilarial reduction at 1.56 mg/kg dosage by subcutaneous administration for a period of 5 days against Brugia pahangi (Brugia pahangi).; type: functional; in short: as §1
[14] = system: Meriones unguiculatus; test: Compound was tested for macrofilarial reduction at 25 mg/kg dosage by subcutaneous administration for a period of 5 days against Brugia pahangi (Brugia pahangi).; type: functional; in short: as §1
[15] = system: Meriones unguiculatus; test: Compound was tested for macrofilarial reduction at 50 mg/kg dosage by subcutaneous administration for a period of 5 days against Acanthocheilonema viteae (Acanthocheilonema viteae); type: functional; in short: as §1
[16] = system: Meriones unguiculatus; test: Compound was tested for macrofilarial reduction at 50 mg/kg dosage by subcutaneous administration for a period of 5 days against Brugia pahangi (Brugia pahangi).; type: functional; in short: as §1
[17] = system: Meriones unguiculatus; test: Compound was tested for macrofilarial reduction at 6.25 mg/kg dosage by subcutaneous administration for a period of 5 days against Brugia pahangi (Brugia pahangi).; type: functional; in short: as §1
[18] = system: Meriones unguiculatus; test: Compound was tested for macrofilarial reduction at 25 mg/kg dosage by subcutaneous administration for a period of 5 days against Acanthocheilonema viteae (Acanthocheilonema viteae); type: functional; in short: as §1
[19] = system: Meriones unguiculatus; test: Compound was tested for macrofilarial reduction at 100 mg/kg dosage by subcutaneous administration for a period of 5 days against Acanthocheilonema viteae (Acanthocheilonema viteae) * Toxicity noted at this dosage; type: functional; in short: as §1
[20] = system: Meriones unguiculatus; test: Compound was tested for macrofilarial reduction at 100 mg/kg dosage by subcutaneous administration for a period of 5 days against Brugia pahangi (Brugia pahangi). * Toxicity noted at this dosage; type: functional; in short: as §1

SMILES: N=C(NN=Cc1ccc2nc(C=NNC(=N)N3CCCC3)cn2c1)N1CCCC1
- Reduction [1]: 0%
- Reduction [2]: 5%

SMILES: N=C(c1ccc(-c2cn3cc(C(=N)N4CCCC4)ccc3n2)cc1)N1CCCC1
- Reduction [3]: 39%
- Reduction [4]: 0%

SMILES: c1cc(-c2cn3cc(C4=NCCN4)ccc3n2)ccc1C1=NCCN1
- Reduction [1]: 0%
- Reduction [2]: 35%

SMILES: C(/C=C/c1ccc(-c2cn3cc(/C=C/C=NNC4=NCCN4)ccc3n2)cc1)=NNC1=NCCN1
- Reduction [1]: 71%
- Reduction [2]: 18%

SMILES: N=C(c1ccc(-c2cn3ccccc3n2)cc1)N1CCCC1
- Reduction [1]: 0%
- Reduction [2]: 36%

SMILES: N=C(NN=Cc1ccc(-c2cn3ccccc3n2)cc1)N1CCOCC1
- Reduction [1]: 0%
- Reduction [2]: 12%

SMILES: C(=NNC1=NCCN1)c1ccc(/C=C/c2cn3cc(C=NNC4=NCCN4)ccc3n2)cc1
- Reduction [1]: 24%
- Reduction [2]: 4%

SMILES: CN1CCN(C(=N)/C=C/c2ccc(-c3cn4cc(/C=C/C(=N)N5CCN(C)CC5)ccc4n3)cc2)CC1
- Reduction [5]: 57%
- Reduction [6]: 0%

SMILES: c1ccn2cc(-c3ccc(C4=NCCCN4)cc3)nc2c1
- Reduction [1]: 0%
- Reduction [2]: 0%

SMILES: C(=C\c1cn2cc(C3=NCCN3)ccc2n1)/c1ccc(C2=NCCN2)cc1
- Reduction [7]: Toxic
- Reduction [8]: Toxic

SMILES: C(=NNC1=NCCCN1)c1ccc(-c2cn3cc(C=NNC4=NCCCN4)ccc3n2)cc1
- Reduction ([9]; 6.25 mg/kg): 100% and 75%
- Reduction [10]: 100%
- Reduction [11]: 0%
- Reduction [12]: 73%
- Reduction [13]: 16%
- Reduction [1]: 100%
- Reduction ([2]; 100 mg/kg): 9% and 0%
- Reduction ([5]; 12.5 mg/kg): 100% and 64%
- Reduction [14]: 0%
- Reduction [3]: 88%
- Reduction [4]: 11%
- Reduction [15]: 100%
- Reduction [16]: 0%

SMILES: N=C(c1ccc(-c2cn3ccccc3n2)cc1)N1CCCCC1
- Reduction [1]: 0%
- Reduction [2]: 15%

SMILES: C(=NNC1=NCCCN1)c1ccc(/C=C/c2cn3cc(C=NNC4=NCCCN4)ccc3n2)cc1
- Reduction [1]: 100%
- Reduction [2]: 32%

SMILES: C(=Cc1ccc(-c2cn3cc(C=CC4=NCCS4)ccc3n2)cc1)C1=NCCS1
- Reduction [1]: 0%
- Reduction [2]: 0%

SMILES: CC(C)NC(=N)NN=Cc1ccc(-c2cn3cc(C=NNC(=N)NC(C)C)ccc3n2)cc1
- Reduction [1]: 100%
- Reduction [2]: 32%

SMILES: Cc1ccc(S(=O)(=O)NN=Cc2ccc(-c3cn4cc(C=NNS(=O)(=O)c5ccc(C)cc5)ccc4n3)cc2)cc1
- Reduction [1]: 0%
- Reduction [2]: 16%

SMILES: C(=NNc1ccccn1)c1ccc(-c2cn3cc(C=NNc4ccccn4)ccc3n2)cc1
- Reduction [1]: 0%
- Reduction [2]: 0%

SMILES: CC(C)NC(=N)c1ccc(/C=C/c2cn3cc(C(=N)NC(C)C)ccc3n2)cc1
- Reduction [7]: Toxic
- Reduction [8]: Toxic

SMILES: N=C(/C=C/c1ccc(-c2cn3cc(/C=C/C(=N)N4CCCC4)ccc3n2)cc1)N1CCCC1
- Reduction [9]: 72%
- Reduction [17]: 0%

SMILES: N=C(NN=Cc1ccc(-c2cn3ccccc3n2)cc1)N1CCCC1
- Reduction [1]: 47%
- Reduction [2]: 0%

SMILES: C(=NNC1=NCCN1)c1ccc2nc(-c3ccccc3)cn2c1
- Reduction [1]: 20%
- Reduction [2]: 0%

SMILES: C(=NNC1=NCCCN1)c1ccc(-c2cn3ccccc3n2)cc1
- Reduction [1]: 0%
- Reduction [2]: 0%

SMILES: C(=NNC1=NCCS1)c1ccc(-c2cn3cc(C=NNC4=NCCS4)ccc3n2)cc1
- Reduction [1]: 0%
- Reduction [2]: 38%

SMILES: N=C(c1ccc(/C=C/c2cn3cc(C(=N)N4CCCC4)ccc3n2)cc1)N1CCCC1
- Reduction [7]: Toxic
- Reduction [8]: Toxic

SMILES: C(=NNC1=NCCC1)c1ccc(-c2cn3cc(C=NNC4=NCCC4)ccc3n2)cc1
- Reduction [1]: 24%
- Reduction [2]: 5%

SMILES: C(=Cc1ccc(-c2cn3ccccc3n2)cc1)C1=NCCN1
- Reduction [1]: 28%
- Reduction [2]: 18%

SMILES: C(=NNC1=NCCN1)c1ccc2nc(C=NNC3=NCCN3)cn2c1
- Reduction [1]: 5%
- Reduction [2]: 5%

SMILES: C(=NNC1=NCCN1)c1ccc(-c2cn3cc(C=NNC4=NCCN4)ccc3n2)cc1
- Reduction ([1]; 100 mg/kg): 100% and 78%
- Reduction ([2]; 100 mg/kg): 18% and 11%
- Reduction [5]: 82%
- Reduction [6]: 0%
- Reduction ([18]; 25 mg/kg): 82% and 73%
- Reduction [15]: 100%
- Reduction [16]: 0%

SMILES: c1ccc(-c2cn3cc(C4=NCCN4)ccc3n2)cc1
- Reduction [1]: 0%
- Reduction [2]: 42%

SMILES: N=C(NN=Cc1ccc(-c2cn3cc(C=NNC(=N)N4CCCC4)ccc3n2)cc1)N1CCCC1
- Reduction [1]: 60%
- Reduction [19]: 73%
- Reduction [2]: 0%
- Reduction [20]: 0%

SMILES: c1ccn2cc(-c3ccc(C4=NCCN4)cc3)nc2c1
- Reduction [1]: 20%
- Reduction [2]: 8%

SMILES: C(/C=C/c1ccc(-c2cn3cc(/C=C/C=NNC4=NCCCN4)ccc3n2)cc1)=NNC1=NCCCN1
- Reduction ([1]; 100 mg/kg): 100% and 64%
- Reduction [5]: 50%
- Reduction [6]: 38%
- Reduction [18]: 73%
- Reduction [14]: 13%
- Reduction [15]: 100%
- Reduction [16]: 38%

SMILES: N=C(NN=C/C=C/c1ccc(-c2cn3cc(/C=C/C=NNC(=N)N4CCCC4)ccc3n2)cc1)N1CCCC1
- Reduction [5]: 50%
- Reduction [6]: 38%

SMILES: C(=NNC1=NCCN1)c1ccc(-c2cn3ccccc3n2)cc1
- Reduction [1]: 60%
- Reduction [2]: 0%

SMILES: C(=NNC1=NCCCN1)c1ccc2nc(C=NNC3=NCCCN3)cn2c1
- Reduction [1]: 0%
- Reduction [2]: 5%

SMILES: Nc1ccc(C(=O)NN=Cc2ccc(-c3cn4cc(C=NNC(=O)c5ccc(N)cc5)ccc4n3)cc2)cc1
- Reduction [1]: 0%
- Reduction [2]: 8%

SMILES: C(=Cc1ccc(-c2cn3ccccc3n2)cc1)C1=NCCS1
- Reduction [1]: 0%
- Reduction [2]: 0%

SMILES: N=C(/C=C/c1ccc(-c2cn3cc(/C=C/C(=N)N4CCOCC4)ccc3n2)cc1)N1CCOCC1
- Reduction [5]: 50%
- Reduction [6]: 0%

SMILES: N=C(c1ccc2nc(-c3ccccc3)cn2c1)N1CCCC1
- Reduction ([1]; 100 mg/kg): 60% and 27%
- Reduction ([2]; 100 mg/kg): 25% and 0%

SMILES: N=C(c1ccc(-c2cn3ccccc3n2)cc1)N1CCOCC1
- Reduction [1]: 0%
- Reduction [2]: 29%

SMILES: N=C(c1ccc2nc(-c3ccccc3)cn2c1)N1CCOCC1
- Reduction [1]: 0%
- Reduction [2]: 12%

SMILES: C(=NNC1=NCCCN1)c1ccc2nc(-c3ccccc3)cn2c1
- Reduction [1]: 30%
- Reduction [2]: 0%
